These results are taken from ChEMBL document CHEMBL2086304, “Synthesis and in vitro antimycobacterial and isocitrate lyase inhibition properties of novel 2-methoxy-2'-hydroxybenzanilides, their thioxo analogues and benzoxazoles” (Eur J Med Chem, 2012).

≈ marks a conversion by molar mass, not a printed value.

The term MIC denotes the smallest concentration in the dilution series that meets the test's criterion for growth inhibition. A higher MIC goes with weaker potency. One may read the inhibition as the change of the read-out against control, counted positive when it falls. Low values mean little suppression, high ones strong suppression. One may read the IC50 as the midpoint of a concentration-inhibition curve.

The test system of assay [1] is Mycobacterium tuberculosis. Briefly: Antimycobacterial activity against Mycobacterium tuberculosis 331/88 after 14 days by micromethod. It is filed as functional. As to conditions: 331/88, 336 h. The procedure, abridged: (§1)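 Inocula: M. tuberculosis My 331/88 at 10^-3 dilution, M. avium My 330/88 at 10^-5, M. kansasii My 235/80 and clinical isolate 6509/96 at 10^-4. Compounds added in DMSO at 1000 down to 0.5 (twofold series). Read at 14 and 21 days, plus 7 days for M. kansasii. MIC taken as lowest concentration inhibiting growth.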

For assay [2], the system named is Mycobacterium tuberculosis. The assay is described as follows: Antimycobacterial activity against Mycobacterium tuberculosis 331/88 after 21 days by micromethod. It is filed as functional. Particulars: 331/88, 504 h. The procedure, abridged: as §1
Assay [3] concerns Mycobacterium avium. The assay is described as follows: Antimycobacterial activity against isoniazid resistance Mycobacterium avium 330/88 after 14 days by micromethod. It is filed as functional. Particulars: 330/88, 336 h. The essentials: as §1
In assay [4] the test system is Mycobacterium avium. Briefly: Antimycobacterial activity against isoniazid resistance Mycobacterium avium 330/88 after 21 days by micromethod. The format is functional. As to conditions: 330/88, 504 h. The essentials: as §1
The subject of assay [5] is Mycobacterium kansasii. The assay is described as follows: Antimycobacterial activity against Mycobacterium kansasii 6509/96 clinical isolate after 7 days by micromethod. As to conditions: 6509/96, 168 h. It is filed as functional. The procedure, abridged:
as §1

Assay [6] concerns Mycobacterium kansasii. The assay is described as follows: Antimycobacterial activity against isoniazid resistance Mycobacterium kansasii 225/80 after 7 days by micromethod. The format is functional. Particulars: 225/80, 168 h.
The test system of assay [7] is Mycobacterium kansasii. The assay is described as follows: Antimycobacterial activity against isoniazid resistance Mycobacterium kansasii 225/80 after 14 days by micromethod. Particulars: 225/80, 336 h. It is filed as functional.
Assay [8] deals with Mycobacterium kansasii. The assay is described as follows: Antimycobacterial activity against isoniazid resistance Mycobacterium kansasii 225/80 after 21 days by micromethod. It is filed as functional. Particulars: 225/80, 504 h.
Assay [9] has as its system Mycobacterium kansasii. Briefly: Antimycobacterial activity against Mycobacterium kansasii 6509/96 clinical isolate after 14 days by micromethod. It is filed as functional. As to conditions: 6509/96, 336 h. The essentials: as §1
Assay [10] concerns Mycobacterium kansasii. Briefly: Antimycobacterial activity against Mycobacterium kansasii 6509/96 clinical isolate after 21 days by micromethod. Particulars: 6509/96, 504 h. The format is functional. The essentials: as §1
Assay [11] concerns the target T1, Isocitrate lyase (Mycobacterium tuberculosis) (UniProt P9WKK7).
T1 sequence (whole entry): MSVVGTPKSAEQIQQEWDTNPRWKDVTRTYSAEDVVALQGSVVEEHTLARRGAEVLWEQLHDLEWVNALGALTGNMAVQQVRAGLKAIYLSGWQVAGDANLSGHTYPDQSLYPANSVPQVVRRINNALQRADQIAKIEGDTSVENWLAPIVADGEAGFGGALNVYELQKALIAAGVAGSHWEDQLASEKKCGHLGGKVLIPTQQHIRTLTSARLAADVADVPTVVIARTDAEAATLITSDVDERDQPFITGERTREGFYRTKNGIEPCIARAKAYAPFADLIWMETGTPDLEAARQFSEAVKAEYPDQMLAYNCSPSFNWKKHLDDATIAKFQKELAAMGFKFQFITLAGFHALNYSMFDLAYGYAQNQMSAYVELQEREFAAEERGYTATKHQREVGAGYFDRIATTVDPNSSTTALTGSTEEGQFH
Briefly: Inhibition of Mycobacterium tuberculosis H37Rv isocitrate lyase expressed in Escherichia coli HB101 at 10 umol/L. The essentials: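 Isocitrate lyase assayed per Dixon–Kornberg in 96-well format. Buffer: 50 mmol/L KH2PO4, 4 mmol/L MgCl2, 4 mmol/L phenylhydrazine, 12 mmol/L cysteine, pH 7.0. Glyoxylate phenylhydrazone read at 324 nm. Compounds added in DMSO, with DMSO-alone inhibition subtracted.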

A further assay concerns HepG2. The assay is described as follows: Cytotoxicity against human HepG2 cells after 24 hrs by CellTiter-96 cell viability assay. It is filed as functional, cell-based. Particulars: HepG2, 24 h. The procedure, abridged:
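Hep G2 human hepatic cells (passage 12), 10,000 per well, grown 24 h at 37 °C, 5% CO2 in MEM with 1% glutamine, 10% FBS and 1% nonessential amino acids. Compounds in DMSO at eight increasing concentrations, quadruplicate, 24 h at 37 °C. Kit reagent added, 1.5 h at 37 °C, absorbance 490 nm. IC50 is the concentration reducing viability to 50% of control.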

Assay [12] is described as follows: Selectivity index, ratio of IC50 for human HepG2 cells to MIC for Mycobacterium tuberculosis 331/88 after 14 days. The format is functional. The procedure, abridged:
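Cytotoxicity in Hep G2 cells (passage 12), 10,000 cells/well, in MEM with 10% FBS, 1% glutamine and 1% nonessential amino acids. Cells preincubated 24 h, 37 °C, 5% CO2. Compounds in DMSO at eight concentrations in quadruplicate, 24 h. MTS-type reagent added for 1.5 h, A490 read, IC50 taken at 50% viability. SI = this IC50 over the 14-day M. tuberculosis MIC.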

Regarding `COc1ccc(Cl)cc1C(=S)Nc1cc(Cl)ccc1O`, the minimum inhibitory concentration (MIC) worked out at 16 µM (≈ 5.25 µg/mL) in assay [1]; 32 µM (≈ 10.5 µg/mL) in assay [2]; 32 µM (≈ 10.5 µg/mL) against Mycobacterium avium [3]; 32 µM (≈ 10.5 µg/mL) in the assay on Mycobacterium avium [4]; 16 µM (≈ 5.25 µg/mL) in the assay on Mycobacterium kansasii [5]; 8 µM (≈ 2.63 µg/mL) with Mycobacterium kansasii [6]. For the same compound, the MIC with Mycobacterium kansasii [7] amounted to 8 µM (≈ 2.63 µg/mL); in the assay with Mycobacterium kansasii [8] it was 16 µM (≈ 5.25 µg/mL); against Mycobacterium kansasii [9], 32 µM (≈ 10.5 µg/mL); with Mycobacterium kansasii [10] it was 32 µM (≈ 10.5 µg/mL). The inhibition in assay [11] came to 0%. In the assay with HepG2, this compound displayed an IC50 of 8.6 µM. Further, the “Selectivity Index” value in assay [12] is recorded as 0.54.
